Assay results gathered from unrelated publications.
Protocols differ between the studies behind these lines.
CYP3A4: Cytochrome P450 3A4 (CYP3A4, Homo sapiens, UniProt P08684)

Compound	tested on	assay	test system	conditions	measurement	result
COCCCOc1ccnc(C[S+]([O-])c2nc3ccccc3[nH]2)c1C (centres unmarked)	CYP3A4	enzyme activity, inhibitor		30 µM, 1 h, pH 7.4	inhibition	50 to 60%
CNC(=O)n1ccc2cc(Oc3ccnc(NC(=O)c4ccc(C5CCN(CCO)CC5)cc4)c3)c(OCCOC)cc21			human, plasma	oral, 35 mg, single dose, fasted, healthy volunteers	Vd/F	11800 L
NC(=S)NN=Cc1ncccc1N			human, plasma	oral	Vd/F	223 L
Cc1ccc(C(=O)Nc2ccc(CN3CCN(C)CC3)c(C(F)(F)F)c2)cc1C#Cc1cnc2[nH]ncc2c1			human, plasma	oral, 20 mg, healthy volunteers	Vd/F	8220 L
CCN1CCN(Cc2ccc(NC(=O)c3ccc(C)c(NC(=O)c4cncc(-c5cccs5)c4)c3)cc2C(F)(F)F)CC1			mouse, plasma	intraperitoneal, 30 mg/kg, single dose	Cmax	716 ng/mL
COc1ccc2c(c1)C[C@H]1[C@@H](OC(=O)c3ccccc3)[C@H](OC(C)=O)C(COC(=O)c3ccccc3)=C[C@H]1O2	RAW264.7	cell growth or viability, MTT		15 µM, 24 h	viability	91.9%
COc1ccc2[nH]c([S+]([O-])Cc3ncc(C)c(OC)c3C)nc2c1 (centres unmarked)	CYP3A4	enzyme activity, inhibitor		30 µM, 1 h, pH 7.4	inhibition	50 to 60%
Cn1cc(Nc2nc(N)nc(-c3cccc(-n4ccc5cc(C6CC6)cc(F)c5c4=O)c3CO)n2)cn1			human, plasma	oral, 900 mg, single dose, fasted, suspension	Vd/F	212 L
CN(C)c1ncnc2c1ncn2[C@@H]1O[C@H](CCl)[C@@H](NC(=O)[C@@H](CSC(c2ccccc2)c2ccccc2)NC(=O)OC(C)(C)C)[C@H]1O	Vero	cell growth or viability, MTT			CC50	67.4 µM
COc1ccc2c(c1)C[C@]1(OC)C(=O)/C(=C(O)\C=C\c3ccccc3)C(=O)C[C@]1(OC)O2	RAW264.7	cell growth or viability, MTT		15 µM, 24 h	viability	92.8%
CC(=O)O[C@@]12CO[C@@H]1C[C@H](O)[C@@]1(C)C(=O)[C@H](O)C3=C(C)[C@@H](OC(=O)[C@H](O)[C@@H](NC(=O)OC(C)(C)C)c4ccccc4)C[C@@](O)([C@@H](OC(=O)c4ccccc4)[C@H]21)C3(C)C			male Kunming mouse, lung	oral, 20 mg/kg	Cmax	142 ng/g
CC(=O)OC[C@@]1(COC(=O)c2ccccc2)O[C@H]1/C=C\COC(=O)c1ccccc1	RAW264.7	cell growth or viability, MTT		15 µM, 24 h	viability	99.8%
COc1cc(O)c2c(c1)C(=O)c1cc(C)cc(O)c1C2=O	CYP3A4	enzyme activity, inhibitor	human, liver microsomes	pH 7.4, testosterone probe	Ki	6.07 µM
Cl.[2H]C([2H])([2H])CC(=O)c1cnc(NC(=O)C2CC2)cc1Nc1cccc(-c2ncn(C([2H])([2H])[2H])n2)c1OC			human, plasma	oral, 10 mg, multiple doses, once daily, fasted	Vd/F	167 L
